Test [1] is filed under the species Rattus norvegicus. In words: Maximal contraction of rat stomach induced by serotonin. The class given is functional. The gist of the method:
(§1)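 Rat stomach strip; test compound concentration giving 50% of the maximal contraction produced by 3.0 × 10⁻⁷ M serotonin (A50). Where reported as a percentage, value is the maximum contraction seen at the stated test concentration. n = 8.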

Test [2] is filed under the species Homo sapiens. The test can be described thus: In vitro inhibition of aggregation of human platelet rich plasma induced by adenosine diphosphate. As to conditions: read-out: I50. The class given is functional.
The species named for test [3] is Homo sapiens. The test can be described thus: In vitro inhibition of aggregation of human platelet rich plasma induced by arachidonic acid. The test is classed as functional. As to conditions: read-out: I50.
The species entered for test [4] is Rattus norvegicus. The test can be described thus: Maximal contraction of rat stomach induced by serotonin at 30 uM concentration. The class given is functional. The essentials: as §1
The species named for test [5] is Rattus norvegicus. In words: Concentration required to elicit 50% of the maximal contraction of rat stomach induced by serotonin. The test is classed as functional. The gist of the method:
as §1

The target in the next test is T1, Thromboxane A2 receptor (Rattus norvegicus, UniProt P34978).
T1 sequence (P34978 whole entry): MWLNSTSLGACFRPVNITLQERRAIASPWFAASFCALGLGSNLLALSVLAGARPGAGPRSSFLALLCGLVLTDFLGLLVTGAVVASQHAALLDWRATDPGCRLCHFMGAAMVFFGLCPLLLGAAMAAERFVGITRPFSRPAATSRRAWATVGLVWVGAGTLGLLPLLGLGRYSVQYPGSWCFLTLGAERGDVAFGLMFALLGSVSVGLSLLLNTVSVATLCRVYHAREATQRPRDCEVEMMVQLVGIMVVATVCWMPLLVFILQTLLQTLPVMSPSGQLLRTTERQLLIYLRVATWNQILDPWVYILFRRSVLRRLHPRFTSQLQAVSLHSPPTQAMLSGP
The test can be described thus: Antagonistic activity against Thromboxane A2 receptor in rat aorta in the presence of 11,9-epoxymethano-PGH2. The class given is functional, tissue-based.

A further test is filed under the species Cavia porcellus. In words: Competitive antagonism of 11,9-epoxymethano-PGH2-induced contraction in guinea pig trachea. The class given is functional.
Test [6] concerns the target Thromboxane A2 receptor (Cavia porcellus). The test can be described thus: Antagonistic activity against Thromboxane A2 receptor in guinea pig trachea in the presence of 9,11-azo-PGH2. To be noted: read-out: I50.
The species entered for test [7] is Rattus norvegicus. In words: Competitive antagonism of 11,9-epoxymethano-PGH2-induced contraction in rat aorta. The class given is functional.
Test [8] has as its target Thromboxane A2 receptor (Cavia porcellus). The test can be described thus: Antagonistic activity against Thromboxane A2 receptor in guinea pig trachea in the presence of 11,9-epoxymethano-PGH2. To be noted: read-out: pA2 (converted).
The species entered for test [9] is Rattus norvegicus. The test can be described thus: Maximal contraction of rat stomach induced by serotonin at 0.1 uM concentration. The test is classed as functional.

Where only a bound is given, the exact number is not on record here.

On to `C[C@H](c1ccccc1)[C@H](O)/C=C/C1C2CCC(O2)[C@H]1C/C=C\CCCC(=O)O` (some centres undefined), for which, in the test listed under Rattus norvegicus [1], the Contraction stood at 0%. Moreover, the IC50 is greater than 1000 µM in the test listed under Homo sapiens [2] and 3.1 µM in the test filed under Homo sapiens [3].
Turning to `C[C@H](c1ccccc1)[C@H](O)/C=C/C1C2CCC(O2)[C@@H]1C/C=C\CCCC(=O)O` (some centres undefined), the IC50 in the test filed under Homo sapiens [2] was greater than 100 µM; in the test listed under Homo sapiens [3], 730 µM.
Turning to `C[C@@H](c1ccccc1)[C@H](O)/C=C/[C@@H]1C2CCC(O2)[C@@H]1C/C=C\CCCc1nnn[nH]1` (some centres undefined), in the test filed under Homo sapiens [3], the IC50 was 3.2 µM.
As to `O=C(O)CCC/C=C\CC1C2CCC(O2)C1/C=C/[C@@H](O)C1CCCCC1` (some centres undefined), the IC50 in the test filed under Homo sapiens [2] was 0.9 µM; in the test filed under Homo sapiens [3], 0.4 µM. The Contraction in the test listed under Rattus norvegicus [4] worked out at 9%.
Regarding `C[C@@H](c1ccc(O)c(I)c1)[C@H](O)/C=C/C1C2CCC(O2)C1C/C=C\CCCC(=O)O` (some centres undefined), the results for the IC50 in the test listed under Homo sapiens [2] and in the test listed under Homo sapiens [3] were greater than 1000 µM and 0.93 µM, respectively.
Consider `O=C(O)CCC/C=C\CC1C2CCC(O2)C1/C=C/[C@@H](O)COc1ccccc1` (some centres undefined), for which the A50 in the test listed under Rattus norvegicus [5] worked out at 6 µM.
On to `C[C@@H](c1ccccc1)[C@H](O)/C=C/C1C2CCC(O2)C1C/C=C\CCCC(=O)O` (some centres undefined), for which the Kb on Thromboxane A2 receptor was 0.00794 µM; in the test listed under Cavia porcellus, 0.0121 µM; in the test filed under Rattus norvegicus [7], 0.0135 µM; in test [8], 0.01 µM. The Contraction in the test listed under Rattus norvegicus [1] stood at 0%. Moreover, the IC50 in [6] was 1.98 µM; in the test listed under Homo sapiens [2], greater than 1000 µM; in the test listed under Homo sapiens [3], 0.65 µM.
As to `C[C@@H](c1ccccc1)[C@H](O)/C=C/[C@@H]1C2CCC(O2)[C@@H]1CC/C=C/CCC(=O)O` (some centres undefined), the IC50 in the test filed under Homo sapiens [3] is 25 µM.
For the molecule `CCCCC(C)(C)[C@H](O)/C=C/C1C2CCC(O2)C1C/C=C\CCCC(=O)O` (some centres undefined), the results for the IC50 in the test filed under Homo sapiens [2] and in the test listed under Homo sapiens [3] were greater than 1000 µM and 1.1 µM, respectively.
Consider `O=C(O)CCC/C=C\CC1C2CCC(O2)C1/C=C/[C@@H](O)CCc1ccccc1` (some centres undefined), for which the IC50 in the test listed under Homo sapiens [2] was greater than 1000 µM; in the test listed under Homo sapiens [3] it was 1.2 µM. The molecule also showed an A50 in the test listed under Rattus norvegicus [5] of 3.7 µM.
Turning to `C[C@@H](c1ccc(O)cc1)[C@H](O)/C=C/C1C2CCC(O2)C1C/C=C\CCCC(=O)O` (some centres undefined), the IC50 turned out to be 950 µM in the test listed under Homo sapiens [2] and 0.24 µM in the test listed under Homo sapiens [3]. In the test listed under Rattus norvegicus [9], this molecule registered a Contraction of 21%.
With `CC(CC/C=C\C[C@H]1C2CCC(O2)[C@H]1/C=C/[C@@H](O)[C@@H](C)c1ccccc1)C(=O)O` (some centres undefined), the IC50 in the test listed under Homo sapiens [3] was 25 µM.
Take `CCCCC[C@H](O)/C=C/C1C2CCC(O2)C1C/C=C\CCCC(=O)O` (some centres undefined): the values for the IC50 in the test listed under Homo sapiens [2] and in the test filed under Homo sapiens [3] were 300 µM and 1.7 µM, respectively. Also, in the test listed under Rattus norvegicus [5], the A50 came to 0.4 µM.
Take `O=C(O)CCC/C=C\C[C@H]1C2CCC(O2)[C@H]1CNNC(=O)Nc1ccccc1` (some centres undefined): the Kb in the test filed under Cavia porcellus is 0.0013 µM; in the test listed under Rattus norvegicus [7], 0.00066 µM.
For the molecule `C[C@@H](c1ccccc1)[C@H](O)/C=C/[C@@H]1C2CCC(O2)[C@@H]1C/C=C\COCC(=O)O` (some centres undefined), in the test listed under Homo sapiens [3], the IC50 stood at 3.4 µM.
Same read-out and setting: for `CC(C/C=C\C[C@H]1C2CCC(O2)[C@H]1/C=C/[C@@H](O)[C@@H](C)c1ccccc1)CC(=O)O` (some centres undefined) the value was 12 µM; for `C[C@@H](c1ccccc1)[C@H](O)/C=C/[C@@H]1C2CCC(O2)[C@@H]1C/C=C\C/C=C/C(=O)O` (some centres undefined), 3.8 µM.
Same read-out and setting: for `C[C@@H](c1ccccc1)[C@H](O)/C=C/[C@@H]1C2CCC(O2)[C@@H]1C/C=C\CCC(C)(C)C(=O)O` (some centres undefined) the value was 260 µM.

The values above are taken from ChEMBL document CHEMBL1124800, “9,11-epoxy-9-homoprosta-5-enoic acid analogues as thromboxane A2 receptor antagonists” (J Med Chem, 1990).
